Screening results from PubChem BioAssay.
ARFGAP1 inhibitor: inhibitors of rat ARFGAP1 GAP activity, primary screen, biochemical, fluorescence polarization, GDP tracer; ADP-ribosylation factor GTPase-activating protein 1 (Rattus norvegicus), Q62848; Arfgap1-stimulated ARF1 GTP hydrolysis, GDP FP detection; inhibition, % at 16.5 µM; actives 0.26% (n = 360,000); AID 651572, 2012;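 active means inhibition above a per-plate limit, mean inhibition of low control wells plus 3 SD, cut at about 25% in these data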
Target sequence (Q62848 1-136 limits assumed): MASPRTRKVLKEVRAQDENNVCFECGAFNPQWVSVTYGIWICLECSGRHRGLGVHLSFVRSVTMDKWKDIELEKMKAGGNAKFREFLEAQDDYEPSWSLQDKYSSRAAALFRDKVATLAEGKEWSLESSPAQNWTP
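System: truncated rat Arfgap1 GAP domain / Benchmarks: high control wells lacking Arfgap1, low control full reaction with DMSO / Times: compound-enzyme preincubation 20 min, reaction 120 min, detection 60 min, 25 °C / Repeats: one replicate per compound / Also added: human ARF1(Δ1-17)-GTP substrate / Measured by: Tracer-displacement fluorescence polarization with EDTA stop, 620/688 nm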
Tn7 DDE FP: inhibitors of Tn7 peptide binding to fibrin DD(E), primary screen, biochemical, fluorescence polarization, human fibrin, Tn7 probe | Fibrinogen beta chain (Homo sapiens), P02675 | FP displacement of FITC-Tn7 peptide from fibrin DD(E); 0% = median of compound wells per plate | inhibition, % at 8.3 µM | actives 0.13% (n = 370,000) | AID 720508, 2013;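 active means inhibition above the mean of compounds falling within the control limits plus 3 SD of them, cut at about 14% in these data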
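assay system = human clot-derived fibrin DD(E) complex | quantity = Fibrin-DD(E) at 2 µM final | timing = 10 min preincubation, 3 h with tracer, room temperature | signal = fluorescence polarization | measure = percent inhibition | benchmarks = high control wells with 10 µM unlabelled Aha-Tn7 peptide (full inhibition) | replicates = singlicate testing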
ASAP1 inh: inhibitors of human ASAP1 ArfGAP activity, primary screen, biochemical, fluorescence polarization; ASAP1-stimulated ARF1 GTP hydrolysis, GDP FP detection; inhibition, % at 16.5 µM; actives 0.19% (n = 360,000); AID 624377, 2012; in the data active means inhibition above about 25%
Target sequence (Q9ULH1 325-724 limits assumed): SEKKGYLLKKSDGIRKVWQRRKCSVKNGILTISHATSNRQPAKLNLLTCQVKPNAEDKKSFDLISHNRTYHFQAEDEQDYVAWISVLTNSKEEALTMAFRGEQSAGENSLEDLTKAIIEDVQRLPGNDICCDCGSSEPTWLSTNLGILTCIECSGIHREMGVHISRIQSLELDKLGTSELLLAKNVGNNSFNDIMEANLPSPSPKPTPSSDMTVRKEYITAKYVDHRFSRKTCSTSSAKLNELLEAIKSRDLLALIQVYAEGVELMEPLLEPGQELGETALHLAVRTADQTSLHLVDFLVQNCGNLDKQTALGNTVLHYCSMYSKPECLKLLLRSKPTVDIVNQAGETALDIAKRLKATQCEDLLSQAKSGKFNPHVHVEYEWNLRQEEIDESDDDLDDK
Tn6 DDE FP: inhibitors of Tn6 peptide binding to fibrin DD(E), primary screen, biochemical, fluorescence polarization, human fibrin, Tn6 probe. inhibition, % at 8.3 µM. AID 720509, 2013. actives 0.21% (n = 370,000). Fibrinogen beta chain (Homo sapiens), P02675. Fibrin DD(E) TRITC-Tn6 fluorescence polarization displacement;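 active means inhibition above a per-campaign cutoff: mean of compounds within control limits plus 3 SD, cut at about 15% in these data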
ARFGAP1 inh conf: ARFGAP1 inhibitor hit confirmation, biochemical, fluorescence polarization, triplicate | shares compounds with ARFGAP1 inhibitor | AID 651608, 2012 | ARFGAP1-stimulated ARF1 GTP hydrolysis, GDP tracer FP | inhibition, % at 16.5 µM | actives 30% (n = 890);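 active means average inhibition over triplicates above the hit cutoff set in the earlier primary screen, cut at about 25% in these data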
Each line names hits and unclear results; the compound was inactive in the other large screens (follow-up assays come after a bar, where shown). This is a sample that favours compounds with a hit; in the whole collection about 0.74% have one here.

CCN1C(=O)N(C)C(N(O)C(=O)NC)C1(C)C (stereo unspecified)	ARFGAP1 inhibitor 25.9 | ARFGAP1 inh conf inactive
Cc1cc(C2(c3ccc(O)c(C)c3)OC(=O)c3ccccc32)ccc1O	none
Cc1cc(O)c(C(C)C)cc1C1(c2cc(C(C)C)c(O)cc2C)OC(=O)c2ccccc21	ARFGAP1 inhibitor 27.2 | ARFGAP1 inh conf inactive
O=C(NC(c1ccc(F)cc1)c1ccc2ccccc2n1)C1CCN(Cc2ccc3ccccc3n2)CC1 (stereo unspecified)	none
c1ccc2cc3[nH]c(CNc4nc(N5CCOCC5)nc5c4ncn5-c4ccsc4)nc3cc2c1	none (no result: ARFGAP1 inhibitor, ASAP1 inh)
CC(=O)c1cccc(NC(=O)c2cccc3c(-c4cnn(C)c4)coc23)c1	ARFGAP1 inhibitor 28.4 | ARFGAP1 inh conf 25.3
O=c1[nH]c(/C=C2\C=Nc3ccccc32)c(O)n1Cc1ccccc1F	ARFGAP1 inhibitor 25.0 | ARFGAP1 inh conf inactive
CCc1cccc(C)c1NC(=O)CSc1nnc(CCCOc2ccc(Cl)cc2Cl)n1C	ARFGAP1 inhibitor 24.8 | ARFGAP1 inh conf inactive
COc1cc([N+](=O)[O-])cc(/C=N/NC(=O)C(C)Nc2cccc3ccccc23)c1O (stereo unspecified)	none
O=C(CCc1ccccc1)N[C@H]1[C@@H](OC(=O)c2cccnc2)CCC[C@]12C(=O)N(Cc1ccccc1)c1ccccc12	none (no result: ARFGAP1 inhibitor, ASAP1 inh)
O=S(=O)(c1ccccc1F)N1CCC(c2nc3ccccc3o2)CC1	none (no result: ARFGAP1 inhibitor, ASAP1 inh)
Cc1ccc[n+](C(C)C(=O)c2ccc(Cl)cc2)c1 (stereo unspecified)	ARFGAP1 inhibitor 45.3 | ARFGAP1 inh conf inactive
O=C(NC(c1ccc(F)cc1)c1ccc2ccccc2n1)C1CCN(Cc2cccc(C(F)(F)F)c2)CC1 (stereo unspecified)	ARFGAP1 inhibitor 28.0 | ARFGAP1 inh conf inactive
CO/N=C/c1cccn1-c1nccc(OC)c1C#N	ARFGAP1 inhibitor 30.6 | ARFGAP1 inh conf inactive
COc1ccc(NC(=O)c2cccc3c(-c4cnn(C)c4)coc23)cc1	ARFGAP1 inhibitor 29.6 | ARFGAP1 inh conf 29.9
COc1ccc(/C(C)=N/NC(=O)c2sccc2-n2cccc2)cc1	ARFGAP1 inhibitor 29.2 | ARFGAP1 inh conf inactive
COC(=O)[C@H](CC(C)C)N(CCCc1cn(Cc2ccc(C)cc2)nn1)S(=O)(=O)c1ccc(F)cc1Br	none (no result: ARFGAP1 inhibitor, ASAP1 inh)
CCC[C@@H]1CCCO[C@@](C(=O)NCCN2CCOCC2)(C(F)(F)F)C1	ARFGAP1 inhibitor 31.0 | ARFGAP1 inh conf inactive
CCC[C@H]1[C@@H](OC(=O)N2CCN(c3ccccc3)CC2)CC[C@@]23CCCN2C(=O)CCC[C@@H]13	none (no result: ARFGAP1 inhibitor, ASAP1 inh)
COc1ccc(O)c(-c2cc(-c3ccccc3Cl)[nH]n2)c1	ARFGAP1 inhibitor 30.3 | ARFGAP1 inh conf inactive
COc1ccc(-c2cc3cc(OC)c(OC)cc3cn2)cc1	ARFGAP1 inhibitor 29.1 | ARFGAP1 inh conf 30.8
O=C(/C=C/c1ccc(F)cc1)Nc1cc(S(=O)(=O)N2CCOCC2)ccc1N1CCCC1	none
COc1cc(-c2c(C(=O)c3ccccc3)[nH]c(N)c2C(N)=O)ccc1O	none (no result: ARFGAP1 inhibitor, ASAP1 inh)
COc1ccccc1C(=O)NCCC(=O)Nc1ccc(S(=O)(=O)N2CCCC(C)C2)cc1 (stereo unspecified)	ARFGAP1 inhibitor 28.3 | ARFGAP1 inh conf inactive
Cn1c(C(=O)NCC2CCCO2)cc2c(=O)[nH]c3ccccc3c21 (stereo unspecified)	ARFGAP1 inhibitor 25.0 | ARFGAP1 inh conf inactive
C[C@H](O)[C@@H]1CN2CCc3c([nH]c4c(-c5ccc6c(c5)OCO6)cccc34)[C@@H]2C[C@@H]1N(C)C(=S)NCCc1ccccc1	none (no result: ARFGAP1 inhibitor, ASAP1 inh)
Cc1ccccc1NC(=O)NCCCN1CCCC1	ARFGAP1 inhibitor 25.6 | ARFGAP1 inh conf inactive
CS(=O)(=O)N(CC(=O)N1CCN(c2ccccc2F)CC1)c1ccc2c(c1)OCCO2	ARFGAP1 inhibitor 34.2 | ARFGAP1 inh conf inactive
Cc1cc(Br)cn2c(Cc3cccc(Cl)c3)c(-c3cccc(Cl)c3)nc12	none
O=c1cc(Cc2nnc(SCc3ccccc3)n2-c2ccc(Cl)cc2)[nH]c(=O)[nH]1	none
CC1(C(=O)Nc2cccc(C(F)(F)F)c2)Cc2c(-c3cccc(C(F)(F)F)c3)ccnc2O1 (stereo unspecified)	ARFGAP1 inhibitor 33.7 | ARFGAP1 inh conf inactive
O=C(OC12CCCN(C1)/C(=C/c1ccc(Cl)cc1)C2)c1ccccc1 (stereo unspecified)	none (no result: ARFGAP1 inhibitor, ASAP1 inh)
Cn1cc(-c2coc3c(C(=O)Nc4ccccc4)cccc23)cn1	none
CC(=O)Nc1ccc(-c2csc(NC(=O)Cc3cccc(F)c3)n2)cc1	ARFGAP1 inhibitor 31.2 | ARFGAP1 inh conf inactive
CC(C)Cn1c(N)c(S(=O)(=O)c2cccs2)c2nc3ccccc3nc21	ARFGAP1 inhibitor 26.7 | ARFGAP1 inh conf inactive
Cc1cc(C)cc(NC(=O)CSc2cc(C(=O)c3nccn3C)c3ccccc3n2)c1	ARFGAP1 inhibitor 24.8 | ARFGAP1 inh conf inactive
O=C(CSc1nnc(COc2ccccc2)n1-c1ccccc1)Nc1ccc(S(=O)(=O)Nc2nccs2)cc1	none (no result: ARFGAP1 inhibitor, ASAP1 inh)
CCc1ccccc1NC(=O)CC(=O)Nc1ccccc1CC	none
S=C(NCc1ccncc1)Nc1cc(Cl)cc(Cl)c1	ARFGAP1 inhibitor 24.9 | ARFGAP1 inh conf inactive
C[C@H](NC(=O)c1nc[nH]c1C(=O)N1CCN(C(=O)OC(C)(C)C)CC1)C(=O)OCc1ccccc1	none
CC(C)CN(C(=O)CSc1nnc(-c2cccs2)n1C1CC1)C1CCS(=O)(=O)C1 (stereo unspecified)	ARFGAP1 inhibitor 27.0 | ARFGAP1 inh conf inactive
CCOc1ccc(NC(=S)N=Nc2c(O)[nH]c3ccccc23)cc1	ARFGAP1 inhibitor 27.0 | ARFGAP1 inh conf inactive
C=CCn1c(SCC(=O)OC(C)C)nnc1-c1ccc(C)cc1	none (no result: ARFGAP1 inhibitor, ASAP1 inh)
COC(=O)C1CN(C2CC2)CCS(=O)(=O)N1Cc1cn(Cc2ccc(C)cc2)nn1 (stereo unspecified)	none (no result: ARFGAP1 inhibitor, ASAP1 inh)
COc1ccc(/C=C2\Oc3cc(OCC(=O)N4CCC[C@H]4C(=O)O)ccc3C2=O)c(OC)c1OC	ARFGAP1 inhibitor 26.1 | ARFGAP1 inh conf inactive
C[C@H]1[C@@H](OC(=O)Nc2ccccc2Cl)CC[C@@]23CCCN2C(=O)CCC[C@@H]13	none (no result: ARFGAP1 inhibitor, ASAP1 inh)
CCOC(=O)c1ccc(-c2ccc3c(=O)c4ccccc4n(C)c3c2)cc1F	ARFGAP1 inhibitor 26.4 | ARFGAP1 inh conf inactive
Cc1ccc(S(=O)(=O)N(CC(=O)NCc2cccnc2)C2CCCCC2)cc1	none
CC1CCC/C(=C\Nc2ccc3c(c2)OCO3)C1=O (stereo unspecified)	none
Cc1cccc(-c2nnn3c2nc(NCCc2ccc(S(N)(=O)=O)cc2)c2ccccc23)c1	none
COc1ccc(OC)c(/C=C2\Oc3cc(OCC(=O)N4CCC(C(=O)O)CC4)ccc3C2=O)c1	ARFGAP1 inhibitor 42.4 | ARFGAP1 inh conf 48.1
